From ChEMBL document CHEMBL4196006, “Aryl thiosemicarbazones for the treatment of trypanosomatidic infections” (Eur J Med Chem, 2018) come the findings set out here.

Calls of active or inactive are those of the source. The calls are words filed in the database; no cut-off is given here.

In one series the test system is Leishmania infantum. As to the kind of experiment: Antileishmanial activity against Leishmania infantum amastigote form assessed as parasite growth inhibition at 50 uM after 72 hrs by steady-Glo reagent based assay relative to control. Type of series: functional. A digest of the protocol:
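Intramacrophage L. infantum amastigotes in THP-1-derived macrophages, tested at 50 μM or in dose-response. Plates held 72 h at 37 °C, 5% CO2. Medium was replaced by PBS, macrophages lysed, and parasites read by Steady-Glo luminescence. High-content imaging gave host cell number, infection ratio (infected/total cells) and parasites per infected cell. Values are means of at least two independent experiments.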

A short description of series [1]: Cytotoxicity against human WI38 cells assessed as growth inhibition at 10 uM after 48 hrs by CellTiter-Glo assay relative to control; values are per cent of control. As to conditions: WI38 cells.
A further series concerns the target Aurora kinase B (Homo sapiens, UniProt Q96GD4). Nature of the series: Inhibition of recombinant full-length human aurora B kinase expressed in baculovirus system at 10 uM using MBP as substrate incubated for 45 mins by ADP-glo kinase assay. As to conditions: probe MBP. The method in brief:
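Aurora B activity measured as ADP formation via coupled luciferase ADP-Glo luminescence; single-point at 10 μM, triplicate.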
(ADP-Glo turns the ADP formed in a reaction into a luminescent signal.)

A short description of series [2]: Cytotoxicity against human THP1 cells assessed as viable cells at 100 uM after 72 hrs by MTT assay relative to control. The series is classed as cell-based, THP-1. The following applies: read-out: Activity. A digest of the protocol:
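THP-1-derived macrophages exposed to compounds for 72 h, tested at 100 μM or in dose-response; viability read by MTT colorimetric assay.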
On the technique in general: Formazan colour is commonly taken as a measure of viable cells.

The target in a further series is CYP2C9 (Homo sapiens, UniProt P11712). Nature of the series: Inhibition of human microsomal CYP2C9 expressed in baculovirus infected BTI-TN-5B1-4 cells at 10 uM incubated for 30 mins by luciferase assay relative to control. The series is classed as ADME. A digest of the protocol:
(§1)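 CYP1A2, 2C9, 2C19, 2D6 and 3A4 in microsomes from baculovirus-infected insect cells, each with a P450-Glo luminogenic substrate. Inhibition read as loss of light; single-point at 10 μM, triplicate.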

The target in the next series is CYP2D6 (Homo sapiens, UniProt P10635). As to the kind of experiment: Inhibition of human microsomal CYP2D6 expressed in baculovirus infected BTI-TN-5B1-4 cells at 10 uM incubated for 30 mins by luciferase assay relative to control. The series is classed as ADME. The method in brief: as §1
Chain of CYP2D6 (P10635 whole entry): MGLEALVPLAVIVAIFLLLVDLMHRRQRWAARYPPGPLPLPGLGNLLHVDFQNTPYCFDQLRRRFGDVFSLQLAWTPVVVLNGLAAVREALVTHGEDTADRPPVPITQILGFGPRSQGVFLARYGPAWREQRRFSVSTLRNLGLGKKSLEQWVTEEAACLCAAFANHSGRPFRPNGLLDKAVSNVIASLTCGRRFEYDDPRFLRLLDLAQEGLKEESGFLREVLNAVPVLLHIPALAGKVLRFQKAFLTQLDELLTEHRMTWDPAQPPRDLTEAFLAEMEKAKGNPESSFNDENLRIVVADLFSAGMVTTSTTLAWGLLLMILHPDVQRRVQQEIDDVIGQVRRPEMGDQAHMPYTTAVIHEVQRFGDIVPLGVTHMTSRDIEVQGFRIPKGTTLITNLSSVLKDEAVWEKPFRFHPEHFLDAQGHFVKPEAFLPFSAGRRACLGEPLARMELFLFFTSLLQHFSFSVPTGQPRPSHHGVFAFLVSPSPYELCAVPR
The test system of series [3] is Trypanosoma brucei. As to the kind of experiment: Potentiation of methotrexate-induced antitrypanosomal activity against Trypanosoma brucei Lister 427 bloodstream form at 10 uM after 72 hrs by resazurin dye-based assay relative to control. Type of series: functional.
For the next series, the target named is T1, CYP1A2 (Homo sapiens, UniProt P05177).
T1 sequence (P05177 whole entry): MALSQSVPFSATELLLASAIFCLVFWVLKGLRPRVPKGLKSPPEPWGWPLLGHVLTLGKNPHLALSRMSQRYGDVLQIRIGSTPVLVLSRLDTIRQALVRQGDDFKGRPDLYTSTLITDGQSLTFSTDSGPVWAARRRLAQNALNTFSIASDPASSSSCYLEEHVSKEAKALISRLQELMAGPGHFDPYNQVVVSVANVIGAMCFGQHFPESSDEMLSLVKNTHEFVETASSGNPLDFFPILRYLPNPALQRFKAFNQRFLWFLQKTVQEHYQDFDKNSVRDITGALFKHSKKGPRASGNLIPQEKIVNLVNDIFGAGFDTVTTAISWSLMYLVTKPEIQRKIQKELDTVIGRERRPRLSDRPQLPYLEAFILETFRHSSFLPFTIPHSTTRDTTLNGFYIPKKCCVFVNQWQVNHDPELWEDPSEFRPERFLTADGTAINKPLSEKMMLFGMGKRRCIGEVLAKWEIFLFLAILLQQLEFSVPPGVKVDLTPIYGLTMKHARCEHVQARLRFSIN
Nature of the series: Inhibition of human microsomal CYP1A2 expressed in baculovirus infected BTI-TN-5B1-4 cells at 10 uM incubated for 30 mins by luciferase assay relative to control. The series is classed as ADME. A digest of the protocol: as §1

Series [4] deals with Trypanosoma cruzi. Nature of the series: Antitrypanosomal activity against Trypanosoma cruzi amastigote form infected in human U2OS cells assessed as parasite growth inhibition at 50 uM after 72 hrs relative to control. The following applies: read-out: GI. The series is classed as functional. The method in brief: (§2)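 U2OS monolayers grown for 24 h, then infected with tissue-derived trypomastigotes of T. cruzi Y strain. Compounds were added 24 h after infection at 50 μM (single-point) or in dose-response, with 72 h exposure. Plates were fixed, stained and analysed by high-content imaging; activity was normalized to infected and non-infected controls. Means of at least two experiments; benznidazole as reference.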

Series [5] addresses T2, Pteridine reductase, putative (Trypanosoma brucei) (UniProt Q581W1).
T2 sequence (whole entry): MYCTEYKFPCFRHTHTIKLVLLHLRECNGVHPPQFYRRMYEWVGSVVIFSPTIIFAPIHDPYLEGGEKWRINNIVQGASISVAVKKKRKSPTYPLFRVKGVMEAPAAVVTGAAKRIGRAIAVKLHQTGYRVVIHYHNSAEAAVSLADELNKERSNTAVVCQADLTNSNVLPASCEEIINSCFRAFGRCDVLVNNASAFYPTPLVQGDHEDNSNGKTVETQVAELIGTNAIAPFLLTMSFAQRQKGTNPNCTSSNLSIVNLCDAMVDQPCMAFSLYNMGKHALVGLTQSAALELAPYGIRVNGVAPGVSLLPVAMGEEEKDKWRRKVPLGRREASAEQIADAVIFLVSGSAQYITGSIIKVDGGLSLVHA
As to the kind of experiment: Inhibition of Trypanosoma brucei PTR1 at 50 uM using H2B as substrate in presence of NADPH by photometric analysis relative to control.

Series [6] is described as follows: Cytotoxicity against human U2OS cells assessed as viable cells at 50 uM after 72 hrs by MTT assay relative to control. The following applies: read-out: Activity. Type of series: cell-based.
Series [7] deals with Trypanosoma brucei. Nature of the series: Antitrypanosomal activity against Trypanosoma brucei Lister 427 bloodstream form at 10 uM after 72 hrs by resazurin dye-based assay relative to control. The series is classed as functional.
Series [8] concerns the target T3, Pteridine reductase 1 (Leishmania major) (UniProt Q01782).
T3 sequence (whole entry): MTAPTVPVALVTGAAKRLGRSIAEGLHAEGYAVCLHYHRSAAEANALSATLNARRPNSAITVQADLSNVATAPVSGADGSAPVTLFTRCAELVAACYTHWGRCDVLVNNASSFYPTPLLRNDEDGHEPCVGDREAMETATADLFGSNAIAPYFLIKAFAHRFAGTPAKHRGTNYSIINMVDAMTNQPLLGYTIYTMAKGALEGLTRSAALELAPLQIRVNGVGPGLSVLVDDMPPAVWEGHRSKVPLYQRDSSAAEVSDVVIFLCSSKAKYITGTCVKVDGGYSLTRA
As to the kind of experiment: Inhibition of Leishmania major PTR1 at 50 uM using H2B as substrate in presence of NADPH by photometric analysis relative to control.

Series [9] deals with Trypanosoma brucei. As to the kind of experiment: Antitrypanosomal activity against Trypanosoma brucei Lister 427 bloodstream form assessed as parasite growth inhibition at 50 uM after 72 hrs by SYBR Green assay relative to control. The following applies: Lister 427, 72 h, read-out: GI. The series is classed as functional.
Series [10] is described as follows: Cytotoxicity against human 786-O cells assessed as inhibition of mitochondrial viability at 10 uM after 6 hrs by CMXRos staining based assay relative to control. Type of series: cell-based, 786-0. As to conditions: read-out: INH. The method in brief: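 Mitochondrial toxicity monitored by MitoTracker Red CMXRos uptake and high-content imaging; compound at 10 μM, triplicate.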

Series [11] deals with Trypanosoma brucei. As to the kind of experiment: Antitrypanosomal activity against Trypanosoma brucei Lister 427 bloodstream form after 72 hrs by SYBR Green assay. Type of series: functional, organism-based. As to conditions: Lister 427, 72 h.
In another series the target is CYP2C19 (Homo sapiens, UniProt P33261). Nature of the series: Inhibition of human microsomal CYP2C19 expressed in baculovirus infected BTI-TN-5B1-4 cells at 10 uM incubated for 30 mins by luciferase assay relative to control. Type of series: ADME. A digest of the protocol:
as §1

Series [12] can be described thus: Cytotoxicity against human A549 cells assessed as growth inhibition at 10 uM after 48 hrs by CellTiter-Glo assay relative to control; values are per cent of control. As to conditions: A549 cells. A general note: Cellular ATP, detected with luciferase, serves as a proxy for viable cell number.
The target in the next series is CYP3A4 (Homo sapiens, UniProt P08684). As to the kind of experiment: Inhibition of human microsomal CYP3A4 expressed in baculovirus infected BTI-TN-5B1-4 cells at 10 uM incubated for 30 mins by luciferase assay relative to control. Type of series: ADME. The method in brief:
as §1

Series [13] deals with Trypanosoma brucei. Nature of the series: Potentiation of methotrexate-induced antitrypanosomal activity against Trypanosoma brucei Lister 427 bloodstream form at 10 uM after 72 hrs by resazurin dye-based assay. The series is classed as functional.
The target in a further series is hERG (KCNH2) (Homo sapiens, UniProt Q12809). As to the kind of experiment: Inhibition of human ERG at 10 uM incubated for 2 hrs by fluorescence polarisation assay relative to control.
Chain of hERG (KCNH2) (Q12809 whole entry): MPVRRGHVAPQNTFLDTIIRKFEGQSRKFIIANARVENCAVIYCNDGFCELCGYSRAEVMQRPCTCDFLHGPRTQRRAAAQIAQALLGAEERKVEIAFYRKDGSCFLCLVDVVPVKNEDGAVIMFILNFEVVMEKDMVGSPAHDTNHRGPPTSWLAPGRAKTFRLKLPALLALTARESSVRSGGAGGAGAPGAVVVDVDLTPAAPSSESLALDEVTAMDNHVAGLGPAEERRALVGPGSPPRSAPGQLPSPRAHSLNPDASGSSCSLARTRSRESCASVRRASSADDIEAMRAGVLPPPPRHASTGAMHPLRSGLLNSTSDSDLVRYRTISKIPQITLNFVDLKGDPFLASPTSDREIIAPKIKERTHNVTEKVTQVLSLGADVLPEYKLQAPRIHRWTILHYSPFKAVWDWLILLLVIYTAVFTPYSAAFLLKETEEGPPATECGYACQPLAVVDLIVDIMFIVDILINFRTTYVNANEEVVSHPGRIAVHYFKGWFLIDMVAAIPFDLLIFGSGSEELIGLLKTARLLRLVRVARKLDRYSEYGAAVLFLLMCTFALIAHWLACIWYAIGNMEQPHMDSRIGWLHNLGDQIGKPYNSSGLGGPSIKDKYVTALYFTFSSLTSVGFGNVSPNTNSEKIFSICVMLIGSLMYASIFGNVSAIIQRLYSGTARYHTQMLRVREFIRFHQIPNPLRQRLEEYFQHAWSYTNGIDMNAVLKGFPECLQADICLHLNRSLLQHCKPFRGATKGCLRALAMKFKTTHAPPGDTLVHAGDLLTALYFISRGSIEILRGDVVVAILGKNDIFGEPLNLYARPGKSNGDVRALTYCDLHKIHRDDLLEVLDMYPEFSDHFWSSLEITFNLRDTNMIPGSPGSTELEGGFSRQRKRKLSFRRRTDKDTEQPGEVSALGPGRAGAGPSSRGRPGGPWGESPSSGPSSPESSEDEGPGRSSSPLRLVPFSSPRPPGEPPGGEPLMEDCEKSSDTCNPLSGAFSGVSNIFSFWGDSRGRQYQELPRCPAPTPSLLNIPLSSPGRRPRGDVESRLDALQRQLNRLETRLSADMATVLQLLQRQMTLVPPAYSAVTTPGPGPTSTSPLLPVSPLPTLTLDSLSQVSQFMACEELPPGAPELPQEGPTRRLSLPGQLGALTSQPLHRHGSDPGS
Series [14] deals with Trypanosoma cruzi. As to the kind of experiment: Antitrypanosomal activity against Trypanosoma cruzi amastigote form infected in human U2OS cells assessed as parasite growth inhibition after 72 hrs. The series is classed as functional, organism-based. A digest of the protocol: as §2
The nature of series [15]: Selectivity index, ratio of CC50 for human U2OS cells to EC50 for Trypanosoma cruzi amastigote form. As to conditions: read-out: Ratio CC50/EC50. Type of series: toxicity. A digest of the protocol:
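Selectivity index = CC50 in the human host or cytotoxicity cell line divided by parasite EC50.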

The nature of series [16]: Cytotoxicity against human U2OS cells assessed as decrease in viable cells after 72 hrs by cell number count in anti-T. cruzi high content imaging assay. The following applies: U2OS cells.

Chain of Aurora kinase B (Q96GD4 whole entry): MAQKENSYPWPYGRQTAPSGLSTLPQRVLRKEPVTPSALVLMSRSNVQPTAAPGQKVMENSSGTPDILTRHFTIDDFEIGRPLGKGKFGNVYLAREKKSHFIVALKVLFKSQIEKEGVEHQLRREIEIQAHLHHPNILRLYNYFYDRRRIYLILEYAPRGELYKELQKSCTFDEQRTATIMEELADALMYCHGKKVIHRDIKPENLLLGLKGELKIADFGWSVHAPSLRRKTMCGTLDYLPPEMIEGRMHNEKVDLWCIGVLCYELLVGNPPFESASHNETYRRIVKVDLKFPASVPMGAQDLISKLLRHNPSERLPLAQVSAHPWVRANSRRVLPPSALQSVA
Chain of CYP3A4 (P08684 whole entry): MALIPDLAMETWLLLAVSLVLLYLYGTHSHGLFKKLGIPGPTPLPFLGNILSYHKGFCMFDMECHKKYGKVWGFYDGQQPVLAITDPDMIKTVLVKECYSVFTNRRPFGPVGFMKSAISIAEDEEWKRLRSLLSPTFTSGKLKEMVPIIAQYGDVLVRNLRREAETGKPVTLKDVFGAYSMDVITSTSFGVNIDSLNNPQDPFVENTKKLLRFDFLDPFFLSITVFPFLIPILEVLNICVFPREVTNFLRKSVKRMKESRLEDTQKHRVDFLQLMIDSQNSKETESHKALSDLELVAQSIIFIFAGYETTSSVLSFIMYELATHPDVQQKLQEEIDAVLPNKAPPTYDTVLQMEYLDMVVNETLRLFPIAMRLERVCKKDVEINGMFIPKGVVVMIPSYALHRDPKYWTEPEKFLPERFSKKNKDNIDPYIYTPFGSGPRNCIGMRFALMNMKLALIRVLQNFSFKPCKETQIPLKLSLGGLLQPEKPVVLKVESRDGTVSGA
Chain of CYP2C9 (P11712 whole entry): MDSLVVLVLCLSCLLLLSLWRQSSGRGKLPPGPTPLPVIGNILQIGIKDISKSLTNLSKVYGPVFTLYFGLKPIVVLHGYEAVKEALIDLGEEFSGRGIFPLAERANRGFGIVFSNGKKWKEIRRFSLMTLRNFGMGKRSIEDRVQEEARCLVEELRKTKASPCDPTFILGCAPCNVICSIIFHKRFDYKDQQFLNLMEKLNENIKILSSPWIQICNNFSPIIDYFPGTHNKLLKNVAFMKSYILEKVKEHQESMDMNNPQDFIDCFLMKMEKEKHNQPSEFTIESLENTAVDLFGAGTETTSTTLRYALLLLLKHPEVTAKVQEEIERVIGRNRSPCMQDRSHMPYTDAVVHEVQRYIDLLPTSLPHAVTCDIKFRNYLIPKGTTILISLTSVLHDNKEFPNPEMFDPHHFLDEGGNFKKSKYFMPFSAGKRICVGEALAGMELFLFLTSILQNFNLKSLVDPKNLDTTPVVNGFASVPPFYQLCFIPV
Chain of CYP2C19 (P33261 whole entry): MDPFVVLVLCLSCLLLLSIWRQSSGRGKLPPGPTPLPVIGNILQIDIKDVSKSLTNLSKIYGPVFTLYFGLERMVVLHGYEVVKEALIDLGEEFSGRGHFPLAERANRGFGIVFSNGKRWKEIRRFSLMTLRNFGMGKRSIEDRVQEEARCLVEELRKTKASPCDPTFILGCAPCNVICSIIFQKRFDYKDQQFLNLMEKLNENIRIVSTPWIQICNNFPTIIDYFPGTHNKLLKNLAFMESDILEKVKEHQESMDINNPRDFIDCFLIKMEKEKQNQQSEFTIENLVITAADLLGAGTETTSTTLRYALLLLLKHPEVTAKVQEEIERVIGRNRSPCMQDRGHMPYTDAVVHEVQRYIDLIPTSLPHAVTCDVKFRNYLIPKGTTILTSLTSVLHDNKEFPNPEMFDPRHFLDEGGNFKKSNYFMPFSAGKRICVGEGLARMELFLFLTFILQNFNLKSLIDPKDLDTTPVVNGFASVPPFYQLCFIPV

For `NC(=S)N/N=C/c1ccccc1O`, the inhibition of growth at 50 µM amounted to 24.1% in the series on Leishmania infantum (read-out: GI), 86.1% in the series on Trypanosoma cruzi [4] and 97.9% in the series with Trypanosoma brucei [9]. The cell growth (% of control) at 48 h, 10 µM in series [1] was found to be 108%; in [12] it was 117%. Further, on Aurora kinase B, the inhibition at 0.75 h, 10 µM was found to be 6.53%. Also, the viability at 72 h, 100 µM in [2] came out at 54.7%. Further, the inhibition at 0.5 h, 10 µM on CYP2C9 was -6.44%; against CYP2D6, -18.9%; on CYP1A2, 18.6%; on CYP2C19 it was -20.6%; against CYP3A4, -4.38%. The Activity stood at 62.5% with Trypanosoma brucei [3] and 17.83% in the series with Trypanosoma brucei [7]. For the same compound, the inhibition in series [5] came to 13.7%; in [8], 7.6%. Besides, the viability at 72 h, 50 µM in [6] was 58%. In addition, the cytotoxicity at 6 h, 10 µM in series [10] was -1.49%. The EC50 in the series on Trypanosoma brucei [11] turned out to be 31.5 µM. The PF in the series on Trypanosoma brucei [13] stood at 1.49. Further, the inhibition at 2 h, 10 µM against hERG (KCNH2) was determined as 4.46%.
Turning to `N/C(S)=N/N=C/c1cccc(Br)c1`, the “growth inhibition (GI)” value in the series on Leishmania infantum was “inactive”. For the same compound, the cell growth (% of control) at 48 h, 10 µM in series [1] was found to be 120%; in [12], 130%. Besides, the inhibition at 0.75 h, 10 µM at Aurora kinase B is -16.2%. The viability at 72 h, 100 µM in series [2] was found to be 79.3%. In addition, the inhibition at 0.5 h, 10 µM on CYP2C9 was -7.51%; against CYP2D6, -14.4%; at CYP1A2, 66.6%; against CYP2C19, -35.9%; against CYP3A4, -19.8%. The Activity in the series with Trypanosoma brucei [3] came out at 61.17%; in the series on Trypanosoma brucei [7] it was 0.83%. The results for the inhibition of growth at 50 µM in the series on Trypanosoma cruzi [4] and with Trypanosoma brucei [9] were 90.8% and 44.1%, respectively. Besides, the figures for the inhibition in series [5] and in series [8] were 14.9% and 18.4%, respectively. Moreover, in [6], the viability at 72 h, 50 µM worked out at 57.3%. The EC50 in the series with Trypanosoma cruzi [14] was 2.29 µM. In series [10], the cytotoxicity at 6 h, 10 µM came out at 0.71%. The selectivity ratio in [15] is more than 1. The CC50 at 72 h in series [16] was more than 44 µM. Moreover, the PF with Trypanosoma brucei [13] is 2.44. In addition, the inhibition at 2 h, 10 µM on hERG (KCNH2) is 10.7%.

The term inhibition denotes the drop in the measured response relative to a control, in per cent. As a reminder, the EC50 is the concentration giving half of the maximal effect. A word on the CC50: it is the concentration that lowers cell viability or growth by half.
